Experimental data published in ChEMBL document CHEMBL1145612, “Antagonists of the human adenosine A2A receptor. Part 2: Design and synthesis of 4-arylthieno[3,2-d]pyrimidine derivatives” (Bioorg Med Chem Lett, 2008).
The source made the active and inactive calls. No cut-off for these calls is given here.

Key:
Mus musculus [1] = assay: Reversal of haloperidol-induced hypolocomotion in mouse at 30 mg/kg, ip; assay type: functional, organism-based; design: dose 30 mg/kg
Method in brief: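 Haloperidol-induced hypolocomotion model in mice. Test compound was given intraperitoneally at 30 mg kg-1, and reversal of the reduced locomotion was assessed.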

Adenosine receptor A2a [2] = molecular target: T1, Adenosine receptor A2a (Homo sapiens, UniProt P29274); assay: Binding affinity at human adenosine A2A receptor
Adenosine receptor A1 = molecular target: T2, Adenosine receptor A1 (Homo sapiens, UniProt P30542); assay: Binding affinity at human adenosine A1 receptor
T2 sequence (P30542 whole entry): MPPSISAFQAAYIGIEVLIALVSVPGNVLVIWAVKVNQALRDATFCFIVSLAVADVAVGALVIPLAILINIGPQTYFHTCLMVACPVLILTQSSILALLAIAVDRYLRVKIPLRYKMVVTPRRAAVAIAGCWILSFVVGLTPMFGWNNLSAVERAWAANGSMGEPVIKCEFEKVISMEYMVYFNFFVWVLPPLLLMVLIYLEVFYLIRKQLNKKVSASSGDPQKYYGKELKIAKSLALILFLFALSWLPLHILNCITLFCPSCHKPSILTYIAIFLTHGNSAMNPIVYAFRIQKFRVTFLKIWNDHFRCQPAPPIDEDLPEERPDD

Adenosine receptor A2a [3] = molecular target: T1, Adenosine receptor A2a; assay: Agonist activity at human recombinant adenosine A2A receptor expressed in CHO cells assessed as calcium mobilization by FLIPR assay; assay type: functional, cell-based
Adenosine receptor A2b = molecular target: T3, Adenosine receptor A2b (Homo sapiens, UniProt P29275); assay: Binding affinity at human adenosine A2B receptor
T3 sequence (P29275 whole entry): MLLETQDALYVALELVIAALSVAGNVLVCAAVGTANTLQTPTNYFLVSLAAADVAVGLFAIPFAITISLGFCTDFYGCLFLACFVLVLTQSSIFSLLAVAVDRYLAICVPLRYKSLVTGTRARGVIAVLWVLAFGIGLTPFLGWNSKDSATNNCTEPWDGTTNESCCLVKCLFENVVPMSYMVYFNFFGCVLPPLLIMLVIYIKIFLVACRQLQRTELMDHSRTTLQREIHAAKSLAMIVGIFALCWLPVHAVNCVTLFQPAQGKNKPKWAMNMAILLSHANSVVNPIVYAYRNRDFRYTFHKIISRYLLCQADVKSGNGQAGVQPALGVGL

Adenosine receptor A3 = molecular target: T4, Adenosine receptor A3 (Homo sapiens, UniProt P0DMS8); assay: Binding affinity at human adenosine A3 receptor
T4 sequence (P0DMS8 whole entry): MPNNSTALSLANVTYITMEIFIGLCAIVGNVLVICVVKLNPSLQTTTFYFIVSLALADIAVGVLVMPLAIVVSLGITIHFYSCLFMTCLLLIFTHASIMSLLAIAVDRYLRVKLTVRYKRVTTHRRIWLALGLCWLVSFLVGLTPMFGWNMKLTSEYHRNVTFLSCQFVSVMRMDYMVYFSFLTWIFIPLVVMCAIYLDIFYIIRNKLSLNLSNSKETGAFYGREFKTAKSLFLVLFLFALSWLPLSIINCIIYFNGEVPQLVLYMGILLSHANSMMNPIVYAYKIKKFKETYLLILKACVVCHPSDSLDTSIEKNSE

Mus musculus [4] = assay: Reversal of haloperidol-induced hypolocomotion in mouse at 10 mg/kg, sc; assay type: functional, organism-based; design: dose 10 mg/kg

T1 sequence (P29274 whole entry): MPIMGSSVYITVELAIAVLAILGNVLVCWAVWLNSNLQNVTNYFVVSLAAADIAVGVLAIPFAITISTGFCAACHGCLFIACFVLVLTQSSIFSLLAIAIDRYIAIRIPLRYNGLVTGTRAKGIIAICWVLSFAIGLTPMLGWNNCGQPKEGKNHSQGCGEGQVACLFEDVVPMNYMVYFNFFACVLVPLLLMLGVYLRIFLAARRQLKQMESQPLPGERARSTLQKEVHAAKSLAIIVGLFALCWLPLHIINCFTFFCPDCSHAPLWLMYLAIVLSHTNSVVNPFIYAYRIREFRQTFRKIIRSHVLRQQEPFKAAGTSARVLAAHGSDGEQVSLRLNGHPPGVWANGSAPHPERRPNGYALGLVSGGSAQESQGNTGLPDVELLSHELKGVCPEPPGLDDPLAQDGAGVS

Compound	Activity (Mus musculus [1])	Ki (Adenosine receptor A2a [2])	Ki (Adenosine receptor A1)	EC50 (Adenosine receptor A2a [3])	Ki (Adenosine receptor A2b)	Ki (Adenosine receptor A3)	Activity (Mus musculus [4])
CCNc1nc(-c2cccs2)c2sccc2n1	inactive	154 nM	813 nM	> 10000 nM	–	–	–
CCc1nc(-c2ccco2)c2sccc2n1	–	30 nM	3210 nM	> 10000 nM	–	–	–
Cc1cnc(-c2nc(N(C)C)nc3ccsc23)s1	inactive	5.7 nM	908 nM	> 10000 nM	–	–	–
Clc1nc(-c2nccs2)c2sccc2n1	–	20 nM	615 nM	> 10000 nM	–	–	–
CCc1nc(-c2cccc(C)n2)c2sccc2n1	inactive	–	1270 nM	–	–	–	–
CNc1nc(-c2ccco2)c2sccc2n1	Active	40 nM	568 nM	> 10000 nM	–	–	–
CCc1nc(-c2nc(C)cs2)c2sccc2n1	Active	2.1 nM	413 nM	> 10000 nM	–	–	–
CN(C)c1nc(-c2ccccn2)c2sccc2n1	–	26 nM	1590 nM	> 10000 nM	–	–	–
OCCNc1nc(-c2cccs2)c2sccc2n1	Active	172 nM	401 nM	> 10000 nM	–	–	–
Clc1nc(-c2cccs2)c2sccc2n1	inactive	391 nM	2040 nM	> 10000 nM	–	–	–
OCCNc1nc(-c2nccs2)c2sccc2n1	Active	18 nM	57 nM	> 10000 nM	–	–	–
CC(C)c1nc(-c2nccs2)c2sccc2n1	Active	1.4 nM	208 nM	> 10000 nM	865 nM	476 nM	–
CN(C)c1nc(-c2ncc[nH]2)c2sccc2n1	Active	299 nM	5770 nM	> 10000 nM	–	–	–
COc1nc(-c2cccs2)c2sccc2n1	inactive	444 nM	1590 nM	> 10000 nM	–	–	–
CCc1nc(-c2ncc[nH]2)c2sccc2n1	Active	142 nM	5530 nM	> 10000 nM	–	–	–
CN(C)c1nc(-c2nccs2)c2sccc2n1	Active	2.3 nM	366 nM	> 10000 nM	1560 nM	1760 nM	–
Nc1nc(-c2nccs2)c2sccc2n1	Active	–	675 nM	> 10000 nM	–	–	–
CCNc1nc(-c2ccco2)c2sccc2n1	Active	58 nM	375 nM	> 10000 nM	–	–	–
CN(C)c1nc(-c2nccn2C)c2sccc2n1	inactive	14 nM	1100 nM	> 10000 nM	–	–	–
CN(C)c1nc(-c2ccco2)c2sccc2n1	Active	60 nM	2200 nM	> 10000 nM	–	–	–

Compound	Activity (Mus musculus [1])	Ki (Adenosine receptor A2a [2])	Ki (Adenosine receptor A1)	EC50 (Adenosine receptor A2a [3])	Ki (Adenosine receptor A2b)	Ki (Adenosine receptor A3)	Activity (Mus musculus [4])
Cc1ccc(-c2nc(N(C)C)nc3ccsc23)nc1	inactive	19 nM	1260 nM	> 10000 nM	–	–	–
CN(C)c1nc(-c2ccoc2)c2sccc2n1	–	748 nM	3470 nM	> 10000 nM	–	–	–
CCc1nc(-c2nccs2)c2sccc2n1	Active	1.6 nM	388 nM	> 10000 nM	721 nM	1810 nM	–
Cc1nc(-c2nc(N(C)C)nc3ccsc23)sc1C	inactive	6.6 nM	254 nM	> 10000 nM	–	–	–
CCc1nc(-c2ccccn2)c2sccc2n1	Active	13 nM	917 nM	> 10000 nM	–	–	–
Cc1csc(-c2nc(N(C)C)nc3ccsc23)n1	Active	–	303 nM	–	–	–	–
c1csc(-c2nc(C3CC3)nc3ccsc23)n1	Active	–	259 nM	–	910 nM	945 nM	Active
CCc1nc(-c2ccoc2)c2sccc2n1	–	681 nM	10000 nM	> 10000 nM	–	–	–
CN(C)c1nc(-c2cccs2)c2sccc2n1	inactive	55 nM	1960 nM	> 10000 nM	–	–	–
CCc1nc(-n2nccn2)c2sccc2n1	–	779 nM	4940 nM	> 10000 nM	–	–	–
CC(C)(C)c1nc(-c2nccs2)c2sccc2n1	inactive	3.1 nM	240 nM	> 10000 nM	–	–	–
CN(C)c1nc(-c2cnccn2)c2sccc2n1	inactive	81 nM	990 nM	> 10000 nM	–	–	–
CCc1nc(-c2cccs2)c2sccc2n1	inactive	69 nM	1470 nM	> 10000 nM	–	–	–
OC[C@H]1CCCN1c1nc(-c2nccs2)c2sccc2n1	Active	–	250 nM	–	–	–	–
CN(C)c1nc(-c2cc3ccccc3s2)c2sccc2n1	–	1330 nM	1260 nM	> 10000 nM	–	–	–
CN(C)c1nc(-c2cn[nH]c2)c2sccc2n1	–	3080 nM	5510 nM	> 10000 nM	–	–	–
OC[C@@H]1CCCN1c1nc(-c2nccs2)c2sccc2n1	Active	–	14 nM	–	2480 nM	456 nM	–
OCCNc1nc(-c2ccco2)c2sccc2n1	inactive	203 nM	868 nM	> 10000 nM	–	–	–
Nc1nc(-c2ccco2)c2sccc2n1	Active	–	–	> 10000 nM	–	–	–
